Results pooled from the literature.
Each line is one published result; the experiments were not run side by side.
Target: Receptor tyrosine-protein kinase erbB-4 (ERBB4, Homo sapiens, UniProt Q15303)

COc1cc2c(N3CCN(C(=O)Nc4ccc(OC(C)C)cc4)CC3)ncnc2cc1OCCCN1CCCCC1  remaining signal (cell-free assay; 0.5 µM): 97.3%
CC(=O)c1c(NS(C)(=O)=O)c2cc(-c3ccc(Cl)cc3)c(-c3ccc(Cl)cc3Cl)nc2n(C)c1=O  remaining binding (cell-free assay, competition with immobilised ligand; 1 µM): 100%
CNC(=O)c1cc(Oc2ccc(NC(=O)Nc3ccc(Cl)c(C(F)(F)F)c3)cc2)ccn1  inhibition (enzyme activity, inhibitor; 0.3 µM): -7%
Cc1nc(N2CC[C@@H](O)C2)ncc1-c1cc(C(F)(F)F)cc2[nH]ncc12  remaining binding (binding, competition with immobilised ligand; 1 µM): 87%
COc1cc2ncnc(Nc3ccc(F)c(Cl)c3)c2cc1OCCCN1CCOCC1  remaining signal (cell-free assay; 0.5 µM): 24.2%
O=C(NCc1ncc(C(F)(F)F)cc1Cl)c1ccc2c(c1)C1(CCS(=O)(=O)CC1)[C@@H](C1CC1)N2S(=O)(=O)c1ccc(F)cc1  remaining binding (cell-free assay, competition with immobilised ligand; 1 µM): 72%
COc1cc2ncnc(Nc3ccc(Oc4ccccc4)c(C)c3C)c2cc1OC  inhibition (enzyme activity, inhibitor; 1 µM): 89%
CN1CC(Oc2cnc(C#N)cc2-c2ccn3nc(NC(=O)C4CC4)cc3c2)C1  inhibition (enzyme activity, inhibitor; 1 µM): -2%
CO[C@@H](C)c1c(Nc2ccc([C@H](N(C)C(=O)C3CCS(=O)(=O)CC3)C(F)(F)F)cc2)cnc2cc(Cl)nn12  remaining binding (cell-free assay, competition with immobilised ligand; 1 µM): 84%
COc1cc2nccc(Oc3ccc(NC(=O)c4c5n(n(-c6ccc(F)cc6)c4=O)CCCC5)cc3)c2cc1OC  inhibition (enzyme activity, inhibitor; 0.1 µM): -17%
FC(F)c1nc2ccccc2n1-c1nc(N2CCOCC2)nc(N2CCOCC2)n1  remaining activity (enzyme activity, inhibitor; 10 µM): 103%
Cc1sc(C(=O)NC2COC2)cc1-n1cc(NC(=O)Nc2c(F)cccc2Cl)cn1  remaining activity (enzyme activity, inhibitor; 10 µM): 95%
Cc1ccc(C(=O)NCc2ccsc2)cc1C#Cc1cn(C(C)C)c2ncnc(N)c12  activity vs control (enzyme activity, inhibitor; 1 µM): 52%
NS(=O)(=O)c1cc(NC(=O)C2(c3ccccc3Cl)CC2)ccc1Oc1cccc(Cl)c1  remaining binding (cell-free assay, competition with immobilised ligand; 1 µM): 75%
O=C1Nc2ccc(Cl)cc2C1=Cc1cc(Cl)c(O)c(Cl)c1  remaining signal (cell-free assay; 0.5 µM): 94.2%
CNCc1ccccc1-c1csc([C@H](C)Nc2nc(C)nc3cc(OC)c(OC)cc23)c1  remaining binding (cell-free assay, competition with immobilised ligand; 1 µM): 100%
CS(=O)(=O)CCNCc1ccc(-c2ccc3ncnc(Nc4ccc(OCc5cccc(F)c5)c(Cl)c4)c3c2)o1  remaining signal (cell-free assay; 0.5 µM): 11.2%
Cc1ccc(NC(=O)c2ccc(C)c(C(F)(F)F)c2)cc1C#Cc1nn(C2CCC(O)CC2)c2ncnc(N)c12 (stereo not shown)  remaining signal (cell-free assay; 10 µM): -3%
Cc1ccc(Nc2nccc(N(C)c3ccc4c(C)n(C)nc4c3)n2)cc1S(N)(=O)=O  inhibition (enzyme activity, inhibitor; 10 µM): 36%
O=C(Nc1nccs1)C(c1cc(F)ccc1O)N1Cc2ccccc2C1=O (stereo not shown)  inhibition (enzyme activity, inhibitor; 1 µM): 16%
Cc1cc(C)c(-n2ccn3nc(-c4cccnc4)cc23)cc1NC(=O)c1cc(C#N)cc(S(F)(F)(F)(F)F)c1  remaining binding (cell-free assay, competition with immobilised ligand; 0.1 µM): 96.3%
Cc1cnc(NC2CCOCC2)nc1-n1cnc(C(=O)NC(CN)c2cc(F)cc(Cl)c2)c1 (stereo not shown)  remaining activity (enzyme activity, inhibitor, radiometric; 1 µM): 108%
CN(C(=O)c1ccccc1)c1cc(N(C)c2ccc3c(c2)CCc2ccc(C(=O)NCCN4CCOCC4)cc2C3=O)ccc1F  remaining binding (cell-free assay, competition with immobilised ligand; 1 µM): 90%
COc1cc(Cl)c(C(=O)N[C@@H](CN[C@H]2CC[C@@H](N)CC2)Cc2ccc(C#N)cc2)cc1-c1ccc(CN[C@H](C)c2ccc(C)cc2)o1  remaining activity (enzyme activity, inhibitor; 1 µM): 99%
CC(C)(C)c1nc(-c2cccc(NS(=O)(=O)c3c(F)cccc3F)c2F)c(-c2ccnc(N)n2)s1  remaining activity (enzyme activity, inhibitor, radiometric; 1 µM): 91%
COc1cc(Nc2cnc(C#N)c(O[C@H](C)CN(C)C)n2)ncc1-c1cnn(C)c1  remaining activity (enzyme activity, inhibitor, radiometric; 10 µM): 94%
CC/C(=N\NC(=O)NCc1cccc(O)c1)c1ccc(O)c(C)c1O  inhibition (enzyme activity, inhibitor; 0.1 µM): 9.9%
CCCOc1ccc(OC)c(F)c1C(=O)c1ccc(C(=O)N[C@@H]2CNC[C@H]2NC(=O)c2ccc3[nH]ncc3c2)cc1  remaining activity (enzyme activity, inhibitor; 10 µM): 92%
